According to ChEMBL document CHEMBL4602686, “A Meroisoprenoid, Heptenolides, and C-Benzylated Flavonoids from Sphaerocoryne gracilis ssp. gracilis” (J Nat Prod, 2020):
Activity calls are given as the source filed them. The rule behind the calls is not given here.

Tests used:
Plasmodium falciparum [1] = test: Antimalarial activity against chloroquine-sensitive Plasmodium falciparum 3D7 assessed as reduction in parasite rowth incubated for 72 hrs by DAPI staining based fluorescence assay; format: functional, organism-based; conditions: 3D7, 72 h
Plasmodium falciparum [2] = test: Antimalarial activity against chloroquine-resistant Plasmodium falciparum Dd2 assessed as reduction in parasite growth incubated for 72 hrs by DAPI staining based fluorescence assay; format: functional, organism-based; conditions: Dd2, 72 h
HEK293 = test: Cytotoxicity against HEK293 cells; format: cell-based; conditions: Homo sapiens
[3] = tested on: Plasmodium falciparum 3D7; test: Selectivity ratio of IC50 for HEK293 cells to IC50 for antimalarial activity against Plasmodium falciparum 3D7; conditions: human, HEK293 cells versus Plasmodium falciparum 3D7
Hepacivirus hominis [4] = test: Inhibition of (CAG)33/FF/HCV/Ren.pA51 mRNA cap-dependent translation assessed as reduction in firefly level at […] after 60 mins by dual luciferase reporter gene assay
Hepacivirus hominis [5] = test: Inhibition of (CAG)33/FF/HCV/Ren.pA51 mRNA cap-independent translation assessed as reduction in renilla level at […] after 60 mins by dual luciferase reporter gene assay
[6] = Cytotoxicity against HEK293 cells assessed as growth inhibition at 40 uM relative to control; format: cell-based; conditions: human, read-out: GI
Plasmodium falciparum [7] = test: Antimalarial activity against chloroquine-sensitive Plasmodium falciparum 3D7 assessed as reduction in parasite growth at 40 uM incubated for 72 hrs by DAPI staining based fluorescence assay; format: functional, organism-based
Summary of the method: (§1)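 Asexual P. falciparum 3D7 growth read by a high-content imaging assay. Each compound was tested at one concentration: 20 μM for line 1 and 40 μM for line 2. The value is percentage growth inhibition. The 20 μM values are the mean of at least two independent measurements.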

Plasmodium falciparum [8] = test: Antimalarial activity against chloroquine-resistant Plasmodium falciparum Dd2 assessed as reduction in parasite growth at 40 uM incubated for 72 hrs by DAPI staining based fluorescence assay; format: functional, organism-based
Summary of the method: (§2)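 P. falciparum Dd2 (chloroquine-resistant) growth read by high-content imaging. Isolates were screened at a single 40 μM concentration, and some were also given at 20 μM. Values are percentage growth inhibition, as the mean of at least two independent measurements.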

Plasmodium falciparum [9] = test: Antimalarial activity against chloroquine-sensitive Plasmodium falciparum 3D7 assessed as reduction in parasite growth at 20 uM incubated for 72 hrs by DAPI staining based fluorescence assay; format: functional, organism-based; summary of the method: as §1
Plasmodium falciparum [10] = test: Antimalarial activity against chloroquine-resistant Plasmodium falciparum Dd2 assessed as reduction in parasite growth at 20 uM incubated for 72 hrs by DAPI saining based fluorescence assay; format: functional, organism-based; summary of the method: as §2

Q: With `O=C1C=C/C(=C/[C@H](O)CO)O1` as the molecule, how does the IC50 (Plasmodium falciparum [1]) read?
A: Its IC50 is 10.5 µM.

Q: With `CC(=O)O[C@@H](/C=C1/C=CC(=O)O1)COC(=O)c1ccccc1` as the molecule, how does the IC50 (Plasmodium falciparum [1]) read?
A: The IC50 was 4.8 µM.

Q: What about the IC50 (Plasmodium falciparum [2]) of the same molecule?
A: The IC50 was 6.7 µM.

Q: What about the IC50 (HEK293) of the same molecule?
A: Its IC50 is 11.8 µM.

Q: And the selectivity ratio [3]?
A: Its selectivity ratio is 3.

Q: For `O=C1C=C/C(=C/[C@H](O)COC(=O)c2ccccc2)O1`, which IC50 (Plasmodium falciparum [1]) is on record?
A: The IC50 was 3.7 µM.

Q: And the inhibition (Hepacivirus hominis [4])?
A: The inhibition was “inactive”.

Q: And the inhibition (Hepacivirus hominis [5])?
A: Its inhibition is “inactive”.

Q: Which IC50 (Plasmodium falciparum [1]) does the source give for `O=C1C[C@@H](c2ccccc2)Oc2c(Cc3ccccc3O)c(O)c(Cc3ccccc3O)c(O)c21` [DICHAMANETIN] here?
A: Its IC50 is 9.3 µM.

Q: What about the IC50 (Plasmodium falciparum [2]) of the same molecule?
A: The IC50 was 6.7 µM.

Q: And the inhibition at 40 µM [6]?
A: Its inhibition at 40 µM is 75%.

Q: Which Activity (Plasmodium falciparum [7]) does the source give for `C[C@@](O)(COC(=O)/C=C/c1ccccc1)[C@H](O)COC(=O)c1ccccc1` here?
A: The Activity was “inactive”.

Q: What about the Activity (Plasmodium falciparum [8]) of the same molecule?
A: Its Activity is “inactive”.

Q: Which Activity (Plasmodium falciparum [9]) does the source give for `O=C1C[C@@H](c2ccccc2)Oc2cc(O)c(Cc3ccccc3O)c(O)c21` here?
A: Its Activity is “Active”.

Q: And the Activity (Plasmodium falciparum [10])?
A: Its Activity is “Active”.

Q: What does the source list for `CC(C)=CCC[C@@H](C)[C@H]1C[C@H](O)[C@@]2(C)C3=CC[C@H]4C(C)(C)[C@@H](O)CC[C@]4(C)C3=CC[C@]12C`?
A: Activity (Plasmodium falciparum [7]): inactive; Activity (Plasmodium falciparum [8]): inactive

Q: For `O=c1cc(-c2ccccc2)oc2c(Cc3cccc(O)c3O)c(O)cc(O)c12`, which Activity (Plasmodium falciparum [9]) is on record?
A: Its Activity is “Active”.

Q: What about the Activity (Plasmodium falciparum [10]) of the same molecule?
A: Its Activity is “Active”.

Q: And the inhibition (Hepacivirus hominis [4])?
A: The inhibition was “inactive”.

Q: What about the inhibition (Hepacivirus hominis [5]) of the same molecule?
A: The inhibition was “inactive”.

Q: What does the source list for `COC(=O)/C=C/C(=O)C[C@H](O)COC(=O)c1ccccc1`?
A: IC50 (Plasmodium falciparum [1]): 1.4 µM; IC50 (Plasmodium falciparum [2]): 4.1 µM; inhibition at 40 µM [6]: 100%; inhibition (Hepacivirus hominis [4]): inactive; inhibition (Hepacivirus hominis [5]): inactive

Q: With `O=C1C[C@@H](c2ccccc2)Oc2c(Cc3ccccc3O)c(O)cc(O)c21` as the molecule, how does the Activity (Plasmodium falciparum [9]) read?
A: The Activity was “Active”.

Q: What about the Activity (Plasmodium falciparum [10]) of the same molecule?
A: The Activity was “Active”.

Q: With `O=c1cc(-c2ccccc2)oc2cc(O)cc(O)c12` as the molecule, how does the Activity (Plasmodium falciparum [9]) read?
A: The Activity was “Active”.

Q: What about the Activity (Plasmodium falciparum [10]) of the same molecule?
A: Its Activity is “Active”.

Q: What about the inhibition (Hepacivirus hominis [4]) of the same molecule?
A: Its inhibition is “inactive”.

Q: And the inhibition (Hepacivirus hominis [5])?
A: Its inhibition is “inactive”.

Q: Which Activity (Plasmodium falciparum [9]) does the source give for `O=C1C[C@@H](c2ccccc2)Oc2cc(O)c(Cc3cccc(O)c3O)c(O)c21` here?
A: Its Activity is “Active”.

Q: What about the Activity (Plasmodium falciparum [10]) of the same molecule?
A: The Activity was “Active”.

Q: And the inhibition (Hepacivirus hominis [4])?
A: The inhibition was “inactive”.

Q: What about the inhibition (Hepacivirus hominis [5]) of the same molecule?
A: Its inhibition is “inactive”.

Q: Which Activity (Plasmodium falciparum [7]) does the source give for `O=C1C[C@@H](c2ccccc2)Oc2cc(O)cc(O)c21` here?
A: The Activity was “inactive”.

Q: And the Activity (Plasmodium falciparum [8])?
A: The Activity was “inactive”.

Q: With `O=C1C[C@@H](c2ccccc2)Oc2c(Cc3cccc(O)c3O)c(O)c(Cc3cccc(O)c3O)c(O)c21` as the molecule, how does the Activity (Plasmodium falciparum [7]) read?
A: Its Activity is “inactive”.

Q: And the Activity (Plasmodium falciparum [8])?
A: The Activity was “inactive”.

Q: And the inhibition (Hepacivirus hominis [4])?
A: The inhibition was “inactive”.

Q: And the inhibition (Hepacivirus hominis [5])?
A: The inhibition was “inactive”.
